Experimental data from different studies.
Protocols differ between the studies behind these lines.
Observed: microbial growth

Structure (SMILES) | organism | test | system | setting | MIC
O=C1NC(=S)N/C1=C\c1ccc(-c2ccc(N(c3ccccc3)c3ccccc3)cc2)c2ccccc12 | Streptococcus mutans | broth dilution | ATCC25175 | – | > 1000 µg/mL
CCCCCCC/C=C/C(=O)N1C(=O)/C(=C(/C)O)C(=O)C1CO (stereo not drawn) | Stenotrophomonas maltophilia | – | ATCC13637 | – | > 200 µg/mL
O=c1[nH]c(NCc2ccc(Cl)c(Cl)c2)nc2ncn(CCCCCN3CCOCC3)c12 | Bifidobacterium | agar dilution | – | 48 h | > 32 µg/mL
O=C1NC(=S)S/C1=C\c1c2ccccc2c(-c2ccc(N(c3ccccc3)c3ccccc3)cc2)c2ccccc12 | Streptococcus pyogenes | broth dilution | ATCC19615 | – | > 1000 µg/mL
CCCCCCC/C=C/C(=O)N1C(=O)/C(=C(\O)c2ccncc2)C(=O)C1CC(C)C (stereo not drawn) | Stenotrophomonas maltophilia | – | ATCC13637 | – | 200 µg/mL
CC(C)Oc1c(NC(=O)c2ccc(NC(=O)[C@H](CC(N)=O)NC(=O)c3ccc(NC(=O)c4ccc(C#N)cn4)cc3)cc2)ccc(C(=O)Nc2ccc(C(=O)O)cc2)c1O | Klebsiella aerogenes | – | DSM30053 | – | 0.25 µg/mL
O=C1NC(=S)S/C1=C\c1ccc(-c2ccc(N(c3ccccc3)c3ccccc3)cc2)c2ccccc12 | Streptococcus mutans | broth dilution | ATCC25175 | – | 1000 µg/mL
Cc1ncc([N+](=O)[O-])n1CCO | Bifidobacterium | agar dilution | – | 48 h | > 16 µg/mL
O=C1NC(=S)N/C1=C\c1c2ccccc2c(-c2ccc(N(c3ccccc3)c3ccccc3)cc2)c2ccccc12 | Streptococcus mutans | broth dilution | ATCC25175 | – | > 1000 µg/mL
CCCCCCC/C=C/C(=O)N1C(=O)/C(=C(\O)c2ccc(OCOCCOC)cc2)C(=O)C1CC(C)C (stereo not drawn) | Stenotrophomonas maltophilia | – | ATCC13637 | – | 200 µg/mL
CNC(=O)c1cc(Oc2ccc(NC(=O)Nc3ccc(Cl)c(C(F)(F)F)c3)cc2)ccn1 | Klebsiella aerogenes | – | DSM30053 | – | > 100 µM
CO[C@@H](C(N)=O)[C@H](NC(=O)c1ccc(NC(=O)c2ccc(C#N)cc2)cc1)C(=O)Nc1ccc(C(=O)Nc2ccc(C(=O)Nc3ccc(C(=O)O)cc3)c(O)c2OC(C)C)cc1 | Klebsiella aerogenes | – | DSM30053 | – | 2 µg/mL
CCCCCCC/C=C/C(=O)N1C(=O)/C(=C(\O)CCCC)C(=O)C1CC(C)C (stereo not drawn) | Stenotrophomonas maltophilia | – | ATCC13637 | – | > 200 µg/mL
C/C(=C\c1ccc(C#N)cc1)C(=O)Nc1ccc(C(=O)N[C@@H](CC(N)=O)C(=O)Nc2ccc(C(=O)Nc3ccc(C(=O)Nc4ccc(C(=O)O)cc4)c(O)c3OC(C)C)cc2)cc1 | Klebsiella aerogenes | – | DSM30053 | – | 0.25 µg/mL
O=C1NC(=S)S/C1=C\c1ccc(-c2ccc(N(c3ccccc3)c3ccccc3)cc2)cc1 | Streptococcus mutans | broth dilution | ATCC25175 | – | 1000 µg/mL
